High-throughput results from PubChem.
Ecoli rRNA inh: inhibitors of bacterial rRNA selective over humanized ribosomes | hit rate 1.6% among 350,000 | GFP signal change (wild-type ribosome), % (no concentration beside the values) | E. coli WT GFP vs humanized-ribosome RFP mutants, fluorescence, 24 h; stronger effect = lower value; DMSO median 0, no signal -100 | AID 720706;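 active means significant combined selectivity score with lowered wild-type GFP, culture density cut under 30%, mutant RFP and density less affected; inactive means any of these conditions unmet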
E-sel inducer: E-selectin induction on HUVECs. activation, % at 7.58 µM. P16581. HUVEC E-selectin immunofluorescence imaging; normalized: neutral wells 0, TNF-alpha wells 100. hit rate 0.37% among 260,000;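 active means mean E-selectin-positive cell signal at least 10% of the positive control, reached in at least 60% of replicates, without over 20% cell loss; inconclusive means no rule given, readout overlaps actives, possibly toxicity-flagged; inactive means the rest, including those meeting only one limit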
Target sequence (P16581 whole entry, looked up): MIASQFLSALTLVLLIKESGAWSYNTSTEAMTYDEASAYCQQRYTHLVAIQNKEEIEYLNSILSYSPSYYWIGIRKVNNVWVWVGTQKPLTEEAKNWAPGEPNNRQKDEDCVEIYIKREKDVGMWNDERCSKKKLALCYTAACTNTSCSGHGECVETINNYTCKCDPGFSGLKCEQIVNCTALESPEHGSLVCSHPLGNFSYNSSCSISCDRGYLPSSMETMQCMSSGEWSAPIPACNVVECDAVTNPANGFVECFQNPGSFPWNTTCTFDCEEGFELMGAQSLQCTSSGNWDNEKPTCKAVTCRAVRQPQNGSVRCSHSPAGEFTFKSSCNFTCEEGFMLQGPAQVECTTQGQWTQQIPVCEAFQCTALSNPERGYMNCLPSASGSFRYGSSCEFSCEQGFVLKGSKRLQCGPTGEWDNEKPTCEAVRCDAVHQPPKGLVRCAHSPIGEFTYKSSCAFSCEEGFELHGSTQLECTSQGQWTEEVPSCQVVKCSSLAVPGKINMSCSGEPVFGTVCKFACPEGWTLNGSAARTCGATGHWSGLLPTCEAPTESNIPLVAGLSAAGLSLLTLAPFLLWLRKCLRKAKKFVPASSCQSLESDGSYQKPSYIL
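material = human umbilical vein endothelial cells (HUVEC), E-selectin induction | quantity = 3,000 cells/well | medium = EGM-2 growth medium on 0.1% gelatin-coated wells | technique = immunofluorescence imaging | read-out basis = % PE-positive cells | control set = TNF-alpha positive control, DMSO neutral control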
LGR2 inh: inhibitors of bursicon-induced Drosophila LGR2 receptor cAMP signaling; AID 720647; hit rate 0.35% among 380,000; HEK293 LGR2, CRE-luciferase, bursicon-stimulated, 4 h; inhibition, % at 9.99 µM;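 active means drop in luminescence signal, shown as inhibition above about 50% in the replicate tests, limit read from the data, passing the limit was not always enough; inconclusive means probably only some replicates passing the limit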;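 further: agonist challenge used bursicon conditioned medium at about half maximal strength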
EWS-Fli block: EWS/Fli transcriptional activity inhibition; inhibition, % at 12.6 µM; A673 NR0B1-luciferase reporter, viability-normalised; hit rate 0.67% among 350,000;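 active means mean inhibition of at least 50% after viability correction, with every replicate also passing that limit; inconclusive means mean reaches 50% but only one of two replicates passes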;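 further: firefly luciferase signal divided by Alamar Blue viability fluorescence both relative to DMSO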
AID977621: growth inhibition of wild-type GFP E. coli, dose response, H69 mutant RFP, cherry-pick | shares compounds with Ecoli rRNA inh | activity change, negative = inhibition at 50 µM | AID 977621 | 1,900 tested, under 10 active | E. coli wild-type GFP strain growth, fluorescence, 24 h;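 active means Wild-type ribosome reporter drop at least double the humanized mutant ribosome reporter drop, growth loss under a set limit; inconclusive means no clear call, values can overlap the other calls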;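 further: wild-type GFP and H69 mutant RFP strains grown together 50/50 in each well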
AID977628: growth of wild-type and h24-humanized E. coli strains – h24 mutant RFP vs wild-type GFP, cherry-pick, dose response; E. coli WT GFP strain growth, fluorescence, 24 h; shares compounds with Ecoli rRNA inh; 1,900 tested, under 10 active; activity change, negative = inhibition at 50 µM; AID 977628;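 active means compound lowering the normal-ribosome reporter at least twice as much as the humanized-ribosome reporter, growth loss under a set limit; inconclusive means no clear call, values can overlap the other calls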;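 further: wild-type GFP and h24 humanized RFP strains co-cultured 1 to 1 per well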
Large screens that a line does not name were inactive (follow-up assays come after a bar, where shown); ! = a repeat was not active. The list is not random: actives were taken first. Their share in the collection is about 2.4%.

Oc1c(Cl)cc(Cl)cc1/C=N/Nc1ncc(Br)cn1	none
C[C@H]1CN([C@@H](C)CO)C(=O)c2cc(NS(=O)(=O)c3ccc(F)cc3)ccc2O[C@@H]1CN(C)C	none
O=C(c1ccc2c(c1)OCO2)C1CCCN(Cc2cn[nH]c2-c2ccccc2)C1 (stereo not given)	none (no result: E-sel inducer)
O=C1c2ccccc2CCc2ccccc21	none (no result: E-sel inducer)
CN(C)C(=O)[C@H]1[C@H](CO)[C@H]2Cn3c(cccc3=O)[C@@H]1N2C(=O)c1ccccc1	none
C[C@@H]1CN(C)C(=O)c2cccnc2O[C@H]1CN(C)S(C)(=O)=O	none (no result: E-sel inducer, LGR2 inh, EWS-Fli block)
COc1ccccc1OCC(=O)Nc1ccc(S(=O)(=O)N2CCCCCC2)cc1	Ecoli rRNA inh -19.4 (no result: E-sel inducer) | AID977621 inactive
Nc1ncnc2c1ncn2C1O[C@H](CO)[C@@H](O)[C@@H]1O (stereo not given in full)	none (no result: Ecoli rRNA inh)
COC1=C(Br)C(=O)c2ncccc2C1=O	LGR2 inh inconclusive
Cc1ccc(S(=O)(=O)N(C)C[C@@H]2OCCCC[C@H](C)Oc3ccc(NC(=O)CCCN(C)C)cc3C(=O)N([C@@H](C)CO)C[C@H]2C)cc1	none (no result: E-sel inducer)
C[C@H](CO)N1C[C@H](C)[C@@H](CN(C)C)OCCCC[C@H](C)Oc2ccc(NC(=O)Nc3cccc4ccccc34)cc2C1=O	none | AID977621 inactive | AID977628 inconclusive
O=C(O)CCN(Cc1ccccc1)S(=O)(=O)c1ccccc1Cl	Ecoli rRNA inh -19.8 | AID977621 inactive
O=C1NCCOCc2cnnn2CC[C@@H]1Cc1ccc(F)cc1	none (no result: E-sel inducer, LGR2 inh, EWS-Fli block)
C[C@@H]1CCCCO[C@H](CN(C)C(=O)Nc2cccc3ccccc23)[C@@H](C)CN([C@H](C)CO)C(=O)c2cc(NC(=O)Nc3cccc4ccccc34)ccc2O1	none
Cc1cccc(NC(=O)CN(C)S(=O)(=O)c2cccc3cccnc23)c1	none (no result: E-sel inducer)
CCOc1cc(/C=C2\N=C(C)OC2=O)cc(Br)c1OCC(=O)OC	none (no result: E-sel inducer)
Cc1ccc(C(=O)Nc2ccc3ncccc3c2)cc1	Ecoli rRNA inh -15.6, LGR2 inh 74.1, EWS-Fli block 65.6 | AID977628 inactive
Cc1ccc(S(=O)(=O)N(C)C[C@H]2Oc3ccc(NS(C)(=O)=O)cc3CC(=O)N([C@H](C)CO)C[C@@H]2C)cc1	none (no result: E-sel inducer, LGR2 inh, EWS-Fli block)
OCCC1CN(Cc2cnc(-c3ccc(Cl)cc3)nc2)CCN1C1CCCCC1 (stereo not given)	Ecoli rRNA inh -18.4 | AID977621 inactive | AID977628 inactive
O=C(C[C@H]1C=C[C@@H](NC(=O)Nc2cc(F)ccc2F)[C@H](CO)O1)Nc1ccccc1	none (no result: Ecoli rRNA inh)
CO[C@@H]1CN(C)C(=O)c2ccc(NC(C)=O)cc2OC[C@@H](C)N(Cc2ccncc2)C[C@@H]1C	none (no result: E-sel inducer, LGR2 inh, EWS-Fli block)
COc1ccc2c3c([nH]c2c1)[C@@H](CO)N(C(=O)Nc1ccc(F)cc1)CC31CN(Cc2ccccc2OC)C1	none
Brc1cc2c(cc1Br)OCCOCCOCCO2	Ecoli rRNA inh -24 (no result: E-sel inducer) | AID977621 inconclusive
Cc1ccc(-c2nc3c(Br)cc(C)cn3c2Cc2cccc(Cl)c2)cc1	none
COc1ccc(-c2cn3cc(Cl)ccc3n2)cc1OC	Ecoli rRNA inh -26.9 (no result: E-sel inducer) | AID977628 inconclusive
Cc1ccccc1S(=O)(=O)NCC[C@@H]1CC[C@H](NC(=O)C2CC2)[C@H](CO)O1	none
Clc1cccc(OCc2nc(-c3ccncc3)n[nH]2)c1	Ecoli rRNA inh -22 (no result: E-sel inducer) | AID977621 inactive
O=C(OCC(=O)N1CCOCC1)c1cccc(S(=O)(=O)N2CCCc3ccccc32)c1	Ecoli rRNA inh -17.8 (no result: E-sel inducer) | AID977621 inactive | AID977628 inconclusive
CSc1nnnn1-c1ccc(Cl)cc1	Ecoli rRNA inh -32 | AID977621 inactive | AID977628 inactive
N#Cc1cccc(-c2ccc3c(c2)[C@@H]2[C@@H](CCN2S(=O)(=O)c2cccc(F)c2)[C@H](CO)N3)c1	Ecoli rRNA inh -19.1 | AID977621 inconclusive
O=C(O)CCN(Cc1ccccc1)S(=O)(=O)c1ccc(Cl)cc1F	Ecoli rRNA inh -20.2 | AID977621 inactive | AID977628 inconclusive
COc1ccc(CN(C)Cc2c(O)ccc3ccccc23)cc1	none (no result: E-sel inducer)
